Measurements as given in ChEMBL document CHEMBL1145104, “Discovery of a long-chain carbamoyl aminocarnitine derivative, a reversible carnitine palmitoyltransferase inhibitor with antiketotic and antidiabetic activity” (J Med Chem, 2003).

Assays:
[1] = target: T1, Carnitine O-palmitoyltransferase 1, muscle isoform (Rattus norvegicus, UniProt Q63704); assay: In vitro inhibition of [14C]palmitoyl-CoA and carnitine binding to carnitine palmitoyltransferase I of rat heart mitochondria
T1 sequence (Q63704 whole entry): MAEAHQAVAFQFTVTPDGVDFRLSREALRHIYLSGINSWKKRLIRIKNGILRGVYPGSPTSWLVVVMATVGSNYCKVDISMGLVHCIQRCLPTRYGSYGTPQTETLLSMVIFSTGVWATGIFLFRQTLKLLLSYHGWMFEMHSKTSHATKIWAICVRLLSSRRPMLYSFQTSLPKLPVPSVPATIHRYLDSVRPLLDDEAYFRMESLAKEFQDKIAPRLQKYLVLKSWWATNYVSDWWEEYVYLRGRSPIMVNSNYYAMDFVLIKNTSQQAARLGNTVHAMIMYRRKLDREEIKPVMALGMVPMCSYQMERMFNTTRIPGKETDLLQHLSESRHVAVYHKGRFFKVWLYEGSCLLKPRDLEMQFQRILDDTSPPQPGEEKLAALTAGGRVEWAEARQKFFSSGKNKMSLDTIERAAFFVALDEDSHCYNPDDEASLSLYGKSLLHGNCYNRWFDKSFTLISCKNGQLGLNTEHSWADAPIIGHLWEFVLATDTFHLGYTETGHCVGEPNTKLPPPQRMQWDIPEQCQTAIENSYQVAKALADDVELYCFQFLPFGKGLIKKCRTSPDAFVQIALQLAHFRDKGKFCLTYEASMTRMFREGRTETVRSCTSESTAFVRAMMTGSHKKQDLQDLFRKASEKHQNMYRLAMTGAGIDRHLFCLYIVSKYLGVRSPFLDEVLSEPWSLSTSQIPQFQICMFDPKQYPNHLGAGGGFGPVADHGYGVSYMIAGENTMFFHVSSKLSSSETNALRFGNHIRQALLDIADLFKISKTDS
Summary of the method: (§1)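 Intact mitochondria freshly isolated from the hearts of fed male Sprague-Dawley rats, suspended in buffer with 75 mM sucrose. Assay medium at pH 7.5 with [14C]palmitoyl-CoA and L-carnitine, and inhibitor at 0–3 mM. Run 1 min at 37 °C; [14C]palmitoyl incorporated into carnitine was measured. IC50 was taken from the inhibition curve; mean of two determinations in triplicate.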

[2] = target: T2, Carnitine O-palmitoyltransferase 1, liver isoform (Rattus norvegicus, UniProt P32198); assay: Inhibition of [14C]palmitoyl-CoA and carnitine binding to carnitine palmitoyltransferase I from rat liver mitochondria
T2 sequence (P32198 whole entry): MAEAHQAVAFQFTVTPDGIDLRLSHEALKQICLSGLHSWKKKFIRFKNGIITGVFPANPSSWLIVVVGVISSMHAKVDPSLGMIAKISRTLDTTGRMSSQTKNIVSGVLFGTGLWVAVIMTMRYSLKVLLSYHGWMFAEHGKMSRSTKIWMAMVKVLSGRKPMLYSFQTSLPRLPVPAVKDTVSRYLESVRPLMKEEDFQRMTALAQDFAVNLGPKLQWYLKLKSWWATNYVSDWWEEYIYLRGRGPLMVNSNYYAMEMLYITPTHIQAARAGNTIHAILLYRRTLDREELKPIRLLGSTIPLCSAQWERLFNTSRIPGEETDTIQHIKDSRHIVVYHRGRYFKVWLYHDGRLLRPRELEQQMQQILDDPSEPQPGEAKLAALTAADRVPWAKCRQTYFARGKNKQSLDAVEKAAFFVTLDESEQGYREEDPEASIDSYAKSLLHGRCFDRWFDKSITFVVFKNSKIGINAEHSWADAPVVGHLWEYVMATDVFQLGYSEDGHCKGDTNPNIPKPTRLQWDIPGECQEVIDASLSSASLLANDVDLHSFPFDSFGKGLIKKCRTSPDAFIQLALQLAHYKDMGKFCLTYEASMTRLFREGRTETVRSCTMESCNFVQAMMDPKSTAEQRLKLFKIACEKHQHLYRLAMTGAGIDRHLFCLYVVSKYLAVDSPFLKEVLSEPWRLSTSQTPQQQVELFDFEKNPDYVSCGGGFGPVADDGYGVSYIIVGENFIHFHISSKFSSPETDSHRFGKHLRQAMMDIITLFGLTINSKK
Summary of the method: as §1, with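 “livers” for “hearts”, “225” for “75”, “radiolabelled palmitoylcarnitine formation” for “[14C]palmitoyl incorporated into carnitine”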

[3] = species: Rattus norvegicus; assay: Effective dose of compound that reduces serum beta-hydroxybutyrate levels in rats
[4] = tested on: Mus musculus; assay: Percent increase in the liver triglycerides content of mice treated with 50 mg/kg of compound orally for 45 days; conditions: route oral
[5] = tested on: Mus musculus; assay: Level of fructosamine in […] mice serum after treating with 50 mg/kg of compound orally for 45 days (originally-4.80+/-0.17 mmol/L); assay type: functional; conditions: route oral
[6] = tested on: Mus musculus; assay: Level of glucose in […] mice serum after treating with 50 mg/kg of compound orally for 45 days (originally-673.9+/-44.09 mg/dL); assay type: functional; conditions: route oral
[7] = tested on: Mus musculus; assay: Percent decrease in the serum glucose level of mice treated with 50 mg/kg of compound orally for 45 days; assay type: functional; conditions: route oral
Summary of the method: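 Oral dosing of male C57BL/KsJ-db/db mice (8 weeks old, n=8) at 50 mg/kg or an equimolar dose, twice daily for 45 days; vehicle was 0.5% carboxymethylcellulose. Serum was collected 9 h after the last dose, after a 9 h fast. Glucose was measured with an autoanalyzer kit; percent reduction was calculated against untreated db/db controls; Student's t test.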

[8] = tested on: Mus musculus; assay: Percent decrease in the liver glycogen level of mice treated with 50 mg/kg of compound orally for 45 days; assay type: functional; conditions: route oral
Summary of the method: (§2)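 Male C57BL/KsJ-db/db mice, 8 weeks old, n=8 per group. Dosed orally at 50 mg/kg or an equimolar dose, twice daily for 45 days; controls got 0.5% carboxymethylcellulose vehicle at 10 mL/kg. Sampled 9 h after the last dose, after a 9 h fast. Percent change was calculated against untreated db/db controls.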

[9] = species: Rattus norvegicus; assay: Percent decrease of oleoylcarnitine levels in isolated rat hepatocytes at 3 mM compound concentration; No variation
[10] = tested on: Mus musculus; assay: Percent increase of free fatty acids level in serum of mice treated with 50 mg/kg of compound orally for 45 days; conditions: route oral
[11] = target: T2, Carnitine O-palmitoyltransferase 1, liver isoform; assay: Inhibition of rat liver carnitine palmitoyltransferase I; conditions: read-out: Ki app
Summary of the method: as §1, with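 “livers” for “hearts”, “225” for “75”, “radiolabelled palmitoylcarnitine formation” for “[14C]palmitoyl incorporated into carnitine”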

[12] = tested on: Mus musculus; assay: Percent decrease in the serum fructosamine level of mice treated with 50 mg/kg of compound orally for 45 days; assay type: functional; conditions: route oral; summary of the method: as §2

SMILES	IC50 [1]	IC50 [2]	other results
CCCCCCCCCCCCCCNC(=O)N[C@@H](CC(=O)[O-])C[N+](C)(C)C	43.4 µM	1.1 µM	ED50 [3]: 14.5 mg/kg; Increase [4]: 38%; Level in serum [5]: 3.37 mM l-1; Level in serum [6]: 202.6 mg/dL; Decrease [7]: -25%; Decrease [8]: -25%; Decrease [9]: No variation; Increase [10]: 20%; Ki [11]: 0.36 µM; Decrease [12]: -30%
CCCCCCCCCCCCNC(=O)N[C@@H](CC(=O)[O-])C[N+](C)(C)C	> 120 µM	1.8 µM	
CCCCCCCCCCCNC(=O)N[C@@H](CC(=O)[O-])C[N+](C)(C)C	118 µM		
CCCCCCCCCCCCS(=O)(=O)N[C@@H](CC(=O)[O-])C[N+](C)(C)C	3.4 µM	0.7 µM	
CCCCCCCCCCCCCCNC(=O)N[C@H](CC(=O)[O-])C[N+](C)(C)C [TEGLICAR]	167 µM	58.8 µM	

Further lines, with some results ahead:

IC50 [1]	IC50 [2]	SMILES	other results
46.2 µM	31.3 µM	CCCCCCCCCNC(=O)N[C@@H](CC(=O)[O-])C[N+](C)(C)C	
> 300 µM	43.6 µM	CCCCCCCNC(=O)N[C@@H](CC(=O)[O-])C[N+](C)(C)C	
> 300 µM	> 300 µM	CCCCCCCCOC(=O)N[C@H](CC(=O)[O-])C[N+](C)(C)C	
> 10 µM	6 µM	CCCCCCCCCCCCS(=O)(=O)N[C@H](CC(=O)[O-])C[N+](C)(C)C	
80.1 µM	9.5 µM	CCCCCCCCOC(=O)N[C@@H](CC(=O)[O-])C[N+](C)(C)C	
> 300 µM	> 300 µM	CCCCCCCCCNC(=O)N[C@H](CC(=O)[O-])C[N+](C)(C)C	
